Legend:
Format in all cases: functional, Mesocricetus auratus
[1] = tested on: Syrian golden hamster; test: Protective activity against ischemia/reperfusion-induced increase in macromolecular permeability in po dosed golden hamster cheek pouch administered 30 mins before induction of anesthesia
Method in brief: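 Male hamsters, dosed by gavage 30 min before anesthesia induction. The cheek pouch was made totally ischemic for 30 min with a syringe-inflated rubber tourniquet until blood flow ceased. Macromolecular leakage sites per cm² were counted by intravital microscopy 10 min after reperfusion onset and expressed as percentage protection relative to controls.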

[2] = tested on: Syrian golden hamster; test: Protective activity against ischemia/reperfusion-induced increase in macromolecular permeability in iv dosed golden hamster cheek pouch administered 10 mins before onset of reperfusion
Method in brief: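 Male hamster cheek pouch under intravital microscopy; compound given intravenously 10 min before reperfusion onset. Total ischemia of 30 min was produced by a soft rubber tourniquet, pressurized by syringe until flow stopped. Leakage sites (leaks/cm²) were counted 10 min after reperfusion onset and converted to percentage protection against untreated controls.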

[3] = tested on: Syrian golden hamster; test: Protective activity against histamine-induced increase in macromolecular permeability in po dosed golden hamster cheek pouch administered 30 mins before induction of anesthesia
Method in brief: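 Oral gavage to male hamsters 30 min before anesthesia induction. Permeability increase was induced by topical histamine on the cheek pouch and read as leakage sites per unit area (leaks/cm²) by intravital microscopy.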

[4] = tested on: Syrian golden hamster; test: Protective activity against ischemia/reperfusion-induced increase in macromolecular permeability in po dosed golden hamster cheek pouch administered for 10 days
[5] = tested on: Syrian golden hamster; test: Protective activity against histamine-induced increase in macromolecular permeability in po dosed golden hamster cheek pouch administered for 10 days

SMILES	Activity [1] [%]	Activity [2] [%]	Activity [3] [%]	Activity [4] [%]	Activity [5] [%]
C/[N+]([O-])=C/c1ccc2c(c1)OCO2	3	50	42	–	–
CNO	23	33	11	–	–
Cc1ccc(/C=[N+](\[O-])C(C)(C)C)cc1	14	55	–	–	–
CC(C)(C)/[N+]([O-])=C/c1ccc2c(c1)OCO2	65	38	–	–	–
COc1cc(/C=[N+](/C)[O-])ccc1OCc1ccccc1	72	51	15	–	–
CC(C)(C)NO	10	7	40	–	–
CC(C)(C)/[N+]([O-])=C/c1ccc(Cl)cc1	63	53	–	–	–
Cc1ccc(/C=[N+](/C)[O-])cc1	24	21	–	–	–
Cc1c(C)c2c(c(C)c1O)CC[C@@](C)(CCC[C@H](C)CCC[C@H](C)CCCC(C)C)O2 [ALPHA-TOCOPHEROL]	–	–	–	50	40
C/[N+]([O-])=C/c1cccc(Oc2ccccc2)c1	46	61	13	–	–
C/[N+]([O-])=C/c1ccc(Cl)cc1	31	27	29	–	–
COc1cc(/C=[N+](\[O-])C(C)(C)C)ccc1OCc1ccccc1	68	36	32	–	–
C/[N+]([O-])=C/c1ccco1	15	59	32	–	–
CC(C)(C)/[N+]([O-])=C/c1cccc(Oc2ccccc2)c1	12	18	–	–	–
